# ChEMBL document CHEMBL1137484, “Design and synthesis of opioidmimetics containing 2',6'-dimethyl-L-tyrosine and a pyrazinone-ring platform” (Bioorg Med Chem Lett, 2007)
# How the values were obtained:
# Mu-type opioid receptor [1] = target: T1, Mu-type opioid receptor (Cavia porcellus, UniProt P97266); experiment: Agonist activity at mu opioid receptor in guinea pig ileum assessed as inhibition of electrically-stimulated muscle contraction; assay type: functional, tissue-based
# How it was run: (§1)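 Reference agonists run alongside: deltorphin II for delta in mouse vas deferens (MVD) and endomorphin 2 for mu in guinea pig ileum (GPI).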
# [2] = target: Delta-type opioid receptor (Homo sapiens, UniProt P41143); experiment: Displacement of [3H]deltorphin 2 from delta opioid receptor
# Delta-type opioid receptor (Homo sapiens, UniProt P41143), sequence (P41143 whole entry): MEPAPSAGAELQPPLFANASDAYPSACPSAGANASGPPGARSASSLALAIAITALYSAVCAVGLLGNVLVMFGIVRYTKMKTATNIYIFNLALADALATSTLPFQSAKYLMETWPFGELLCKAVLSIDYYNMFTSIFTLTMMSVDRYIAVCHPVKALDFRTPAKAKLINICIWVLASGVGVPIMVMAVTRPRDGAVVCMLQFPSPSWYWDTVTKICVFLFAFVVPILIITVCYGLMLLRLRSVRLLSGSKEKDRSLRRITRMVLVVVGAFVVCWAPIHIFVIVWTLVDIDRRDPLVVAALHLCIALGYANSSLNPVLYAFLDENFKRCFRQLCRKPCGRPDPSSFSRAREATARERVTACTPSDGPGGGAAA
# Mu-type opioid receptor [3] = target: Mu-type opioid receptor (Homo sapiens, UniProt P35372); experiment: Displacement of [3H]DAMGO from human mu opioid receptor
# Mu-type opioid receptor (Homo sapiens, UniProt P35372), sequence (P35372 whole entry): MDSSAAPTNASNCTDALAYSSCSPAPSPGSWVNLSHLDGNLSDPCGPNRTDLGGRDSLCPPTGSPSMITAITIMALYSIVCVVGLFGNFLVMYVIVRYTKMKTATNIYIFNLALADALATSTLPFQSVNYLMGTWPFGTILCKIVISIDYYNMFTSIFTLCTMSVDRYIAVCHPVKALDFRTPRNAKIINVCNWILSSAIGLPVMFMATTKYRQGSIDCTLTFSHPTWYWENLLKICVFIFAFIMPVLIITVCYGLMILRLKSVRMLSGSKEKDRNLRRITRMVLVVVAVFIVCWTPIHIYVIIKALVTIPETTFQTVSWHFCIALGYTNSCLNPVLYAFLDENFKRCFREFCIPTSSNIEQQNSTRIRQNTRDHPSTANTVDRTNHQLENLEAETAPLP
# Homo sapiens = organism: Homo sapiens; experiment: Selectivity for human mu opioid receptor over human delta opioid receptor
# Mu-type opioid receptor [4] = target: T1, Mu-type opioid receptor; experiment: Antagonist activity at mu opioid receptor in guinea pig ileum; assay type: functional, tissue-based; settings: read-out: pA2 (converted)
# How it was run: (§2)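 Antagonism given as pA2: the negative log of the antagonist concentration (M) that doubles the agonist concentration needed to restore the original response. The agonist was deltorphin II in MVD (delta) and endomorphin 2 in GPI (mu).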
# [5] = target: T2, Delta-type opioid receptor (Mus musculus, UniProt P32300); experiment: Agonist activity at delta opioid receptor in mouse vas deferens assessed as inhibition of electrically-stimulated muscle contraction; assay type: functional, tissue-based; how it was run: as §1
# T2 sequence (P32300 whole entry): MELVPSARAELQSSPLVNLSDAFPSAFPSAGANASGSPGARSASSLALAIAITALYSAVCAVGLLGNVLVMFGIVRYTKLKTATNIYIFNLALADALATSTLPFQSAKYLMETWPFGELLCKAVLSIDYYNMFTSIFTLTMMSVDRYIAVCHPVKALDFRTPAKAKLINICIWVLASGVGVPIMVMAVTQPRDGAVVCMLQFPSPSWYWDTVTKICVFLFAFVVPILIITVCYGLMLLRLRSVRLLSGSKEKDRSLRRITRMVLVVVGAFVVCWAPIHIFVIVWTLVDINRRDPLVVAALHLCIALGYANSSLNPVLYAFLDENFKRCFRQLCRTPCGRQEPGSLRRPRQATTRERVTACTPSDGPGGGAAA
# [6] = target: Delta-type opioid receptor (Mus musculus) (UniProt P32300); experiment: Agonist activity at delta opioid receptor in mouse vas deferens assessed as inhibition of electrically-stimulated muscle contraction at 10 uM; assay type: functional, tissue-based
# Delta-type opioid receptor (Mus musculus), sequence (P32300 whole entry): as above
# [7] = target: T2, Delta-type opioid receptor; experiment: Antagonist activity at delta opioid receptor in mouse vas deferens; assay type: functional, tissue-based; settings: read-out: pA2 (converted); how it was run: as §2
# [8] = target: Mu-type opioid receptor (Cavia porcellus) (UniProt P97266); experiment: Agonist activity at mu opioid receptor in guinea pig ileum assessed as inhibition of electrically-stimulated muscle contraction at 10 uM; assay type: functional, tissue-based
# Mu-type opioid receptor (Cavia porcellus), sequence (P97266 whole entry): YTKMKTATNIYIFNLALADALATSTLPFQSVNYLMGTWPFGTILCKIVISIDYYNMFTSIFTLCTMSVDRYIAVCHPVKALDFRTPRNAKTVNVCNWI
# T1 sequence (P97266 whole entry): as above
Compound,IC50 (Mu-type opioid receptor [1]),Ki [2],Ki (Mu-type opioid receptor [3]),Ratio Ki (Homo sapiens),Kb (Mu-type opioid receptor [4]),IC50 [5],inhibition [6],Kb [7],inhibition [8]
Cc1cc(O)cc(C)c1C[C@H](N)C(=O)NCCCc1nc(C)c(CCc2ccccc2)[nH]c1=O,5.55 µM,0.0382 µM,0.00055 µM,69,> 1 µM,> 10 µM,4.1%,1.35 µM,
Cc1cc(O)cc(C)c1C[C@H](N)C(=O)NCCCCc1[nH]c(=O)cnc1C,> 10 µM,0.344 µM,0.0569 µM,6,> 1 µM,> 10 µM,28.1%,> 3.16 µM,37.1%
Cc1cc(O)cc(C)c1C[C@H](N)C(=O)NCCCc1nc(C)c(Cc2ccccc2)[nH]c1=O,> 10 µM,0.0596 µM,0.001 µM,60,,> 10 µM,34.6%,1.23 µM,36.7%
Cc1c[nH]c(=O)c(CCCCNC(=O)[C@@H](N)Cc2c(C)cc(O)cc2C)n1,> 10 µM,0.0738 µM,0.00062 µM,119,,> 10 µM,25.7%,> 3.16 µM,47.6%
Cc1cc(O)cc(C)c1C[C@H](N)C(=O)NCc1nc(C)c(C)[nH]c1=O,> 10 µM,0.698 µM,0.129 µM,5.4,,> 10 µM,28.1%,1.48 µM,20.6%
Cc1cc(O)cc(C)c1C[C@H](N)C(=O)NCCCc1nc(C)c(C)[nH]c1=O,> 10 µM,0.269 µM,0.00888 µM,30,,> 10 µM,31.1%,> 3.16 µM,22.7%
Cc1cccc(C)c1Cc1[nH]c(=O)c(CCCCNC(=O)[C@@H](N)Cc2c(C)cc(O)cc2C)nc1C,6.27 µM,0.0053 µM,0.00066 µM,8,> 1 µM,> 10 µM,6.4%,0.245 µM,
Cc1cc(O)cc(C)c1C[C@H](N)C(=O)NCCCCc1[nH]c(=O)c(C)nc1C,> 10 µM,0.208 µM,0.0154 µM,14,> 1 µM,> 10 µM,0%,2.34 µM,30.1%
Cc1cc(O)cc(C)c1C[C@H](N)C(=O)NCCCCc1nc(C)c(C)[nH]c1=O,> 10 µM,0.0777 µM,0.00423 µM,18,0.2 µM,> 10 µM,26.2%,2.51 µM,35.1%
Cc1cc(O)cc(C)c1C[C@H](N)C(=O)NCCCCc1nc(C)c(CCc2ccccc2)[nH]c1=O,0.0159 µM,0.0559 µM,0.000125 µM,447,,> 10 µM,12.8%,0.447 µM,
Cc1cc(O)cc(C)c1C[C@H](N)C(=O)NCCc1nc(C)c(C)[nH]c1=O,> 10 µM,0.0931 µM,0.0765 µM,1.2,,> 10 µM,25.2%,1.35 µM,45%
Cc1cc(O)cc(C)c1C[C@H](N)C(=O)NCCCCc1nc(C)c(Cc2ccccc2)[nH]c1=O,> 10 µM,0.0086 µM,0.00042 µM,20,,> 10 µM,19.9%,0.589 µM,39.5%
